Drawing on ChEMBL document CHEMBL4359903, “1,2,4-Oxadiazole derivatives targeting EGFR and c-Met degradation in TKI resistant NSCLC” (Eur J Med Chem, 2019), this text covers Activity for one compound.

What all share (format): cell-based
The target of experiment [1] is Hepatocyte growth factor receptor (Homo sapiens) (UniProt P08581). In words: Effect on c-Met degradation in human NCI-H1975 cells harboring EGFR L858R/T790M double assessed as reduction in c-Met expression at 0.2 to 0.6 uM incubated for 48 hrs by RT-PCR analysis. In short, it runs like this: (§1)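 Total RNA extracted with TRIzol from H1975 and A549 cells treated at 0.2–0.6 µM. EGFR and c-Met mRNA assessed by RT-PCR.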

Experiment [2] relates to Epidermal growth factor receptor (Homo sapiens), P00533 [L858R,T790M]. In words: Induction of EGFR L858R/T790M double mutant degradation in human NCI-H1975 cells assessed as change in EGFR expression at 0.2 to 0.6 uM incubated for 48 hrs by RT-PCR analysis. In a few lines:
as §1

The subject of experiment [3] is Epidermal growth factor receptor (Homo sapiens), P00533 [G719A,T790M]. In words: Induction of EGFR G719A/T790M mutant degradation in human CL97 cells assessed as reduction in Akt phosphorylation at 0.4 to 0.8 uM incubated for 48 hrs by Western blot analysis. In a few lines:
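After 48 h treatment, cells were scraped and lysed in 1% SDS, 50 mM Tris-HCl pH 8.0, 10 mM EDTA with protease and phosphatase inhibitors. Lysates sonicated, protein measured by BCA, equal amounts run on SDS-PAGE and blotted to nitrocellulose. Primary antibodies (EGFR, c-Met, S473-Akt, Akt, GAPDH) used at 1:1000 overnight at 4 °C, HRP secondaries at 1:5000, ECL detection.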

Calls of active or inactive are those of the source. No cut-off for these calls is given here.

Chain of Hepatocyte growth factor receptor (Homo sapiens) (P08581 whole entry): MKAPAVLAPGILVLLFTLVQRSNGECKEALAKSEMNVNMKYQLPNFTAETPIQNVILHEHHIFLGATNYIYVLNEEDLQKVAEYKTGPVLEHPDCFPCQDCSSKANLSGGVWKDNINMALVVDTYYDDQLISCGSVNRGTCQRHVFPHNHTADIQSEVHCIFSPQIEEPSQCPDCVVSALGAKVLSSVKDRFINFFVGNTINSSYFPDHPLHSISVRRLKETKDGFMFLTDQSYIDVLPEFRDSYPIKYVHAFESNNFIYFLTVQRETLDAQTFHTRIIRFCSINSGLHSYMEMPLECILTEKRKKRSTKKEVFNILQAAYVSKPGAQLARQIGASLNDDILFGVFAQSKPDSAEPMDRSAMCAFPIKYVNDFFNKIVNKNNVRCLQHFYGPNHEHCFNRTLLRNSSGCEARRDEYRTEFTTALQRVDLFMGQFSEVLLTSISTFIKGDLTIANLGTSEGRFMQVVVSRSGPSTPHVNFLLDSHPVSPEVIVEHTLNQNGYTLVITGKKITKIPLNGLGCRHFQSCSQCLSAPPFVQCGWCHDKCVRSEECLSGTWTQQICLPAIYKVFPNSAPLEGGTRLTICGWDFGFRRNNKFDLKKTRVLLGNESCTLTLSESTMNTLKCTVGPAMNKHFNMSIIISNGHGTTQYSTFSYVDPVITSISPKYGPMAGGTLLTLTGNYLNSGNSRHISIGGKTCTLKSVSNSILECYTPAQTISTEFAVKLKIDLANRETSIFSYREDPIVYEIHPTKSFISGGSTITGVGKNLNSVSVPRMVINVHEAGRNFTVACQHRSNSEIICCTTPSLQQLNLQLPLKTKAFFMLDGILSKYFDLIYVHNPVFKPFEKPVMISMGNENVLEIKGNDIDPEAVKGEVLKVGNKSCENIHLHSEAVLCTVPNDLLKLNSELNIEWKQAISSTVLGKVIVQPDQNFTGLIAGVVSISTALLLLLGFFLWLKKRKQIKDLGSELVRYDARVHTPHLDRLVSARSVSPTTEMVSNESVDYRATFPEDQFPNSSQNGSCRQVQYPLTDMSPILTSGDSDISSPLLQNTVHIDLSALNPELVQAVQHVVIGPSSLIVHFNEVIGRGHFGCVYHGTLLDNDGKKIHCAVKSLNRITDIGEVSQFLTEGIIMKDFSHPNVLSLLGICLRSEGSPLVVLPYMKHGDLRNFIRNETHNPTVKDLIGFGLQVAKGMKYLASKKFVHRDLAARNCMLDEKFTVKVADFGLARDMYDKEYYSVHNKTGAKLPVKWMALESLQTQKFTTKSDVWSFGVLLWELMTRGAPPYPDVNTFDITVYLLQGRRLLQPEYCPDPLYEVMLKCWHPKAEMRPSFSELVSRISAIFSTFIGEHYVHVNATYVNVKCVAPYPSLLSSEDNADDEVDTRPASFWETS

As for `O=C(Nc1cccc(-c2nc(-c3ccc(NC(=O)c4cccnc4)cc3Cl)no2)c1)Nc1ccc(NC(=O)C2CC2)c(C(F)(F)F)c1`, the outcome in experiment [1] and in experiment [2] was inactive. Further, the result in experiment [3] was Active.
